From article PMC5532717 (ACS Central Science, 2017)

How the values were obtained:
Format in all cases: biochemical
human β-glucosidase GBA1 [1] = target: T1, human β-glucosidase GBA1 (Homo sapiens, UniProt P04062, R534H); test: In vitro apparent IC50, recombinant GBA1
T1 sequence (P04062 40-536 R534H): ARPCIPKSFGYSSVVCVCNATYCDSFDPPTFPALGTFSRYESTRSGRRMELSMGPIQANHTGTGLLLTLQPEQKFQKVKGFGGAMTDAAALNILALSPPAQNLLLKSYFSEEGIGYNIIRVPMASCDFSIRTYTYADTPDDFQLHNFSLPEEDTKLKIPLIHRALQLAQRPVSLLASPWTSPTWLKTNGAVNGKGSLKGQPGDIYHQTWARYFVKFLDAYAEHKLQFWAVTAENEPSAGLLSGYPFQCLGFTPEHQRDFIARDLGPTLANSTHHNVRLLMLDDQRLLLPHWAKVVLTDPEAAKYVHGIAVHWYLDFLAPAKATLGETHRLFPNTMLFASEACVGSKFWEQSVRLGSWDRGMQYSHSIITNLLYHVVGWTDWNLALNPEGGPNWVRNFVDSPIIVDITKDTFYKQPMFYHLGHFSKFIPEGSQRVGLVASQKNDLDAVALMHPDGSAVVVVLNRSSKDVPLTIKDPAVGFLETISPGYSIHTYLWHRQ
Method in brief: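 Recombinant human GBA1 (Cerezyme) preincubated with a range of test compound concentrations for 30 min at 37 °C, then added to 4-MU-Glc substrate mixture to measure residual activity. Reaction quenched with 1 M NaOH–glycine (pH 10.3); 4-MU fluorescence read at λEX 366 / λEM 445 nm. Apparent IC50 is the mean of three technical replicates.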

GBA2 = target: T2, GBA2 (Homo sapiens, UniProt Q9HCG7); test: In vitro apparent IC50, GBA2 overexpressing HEK293T lysate, 4-MU-β-Glc
T2 sequence (Q9HCG7 1-927): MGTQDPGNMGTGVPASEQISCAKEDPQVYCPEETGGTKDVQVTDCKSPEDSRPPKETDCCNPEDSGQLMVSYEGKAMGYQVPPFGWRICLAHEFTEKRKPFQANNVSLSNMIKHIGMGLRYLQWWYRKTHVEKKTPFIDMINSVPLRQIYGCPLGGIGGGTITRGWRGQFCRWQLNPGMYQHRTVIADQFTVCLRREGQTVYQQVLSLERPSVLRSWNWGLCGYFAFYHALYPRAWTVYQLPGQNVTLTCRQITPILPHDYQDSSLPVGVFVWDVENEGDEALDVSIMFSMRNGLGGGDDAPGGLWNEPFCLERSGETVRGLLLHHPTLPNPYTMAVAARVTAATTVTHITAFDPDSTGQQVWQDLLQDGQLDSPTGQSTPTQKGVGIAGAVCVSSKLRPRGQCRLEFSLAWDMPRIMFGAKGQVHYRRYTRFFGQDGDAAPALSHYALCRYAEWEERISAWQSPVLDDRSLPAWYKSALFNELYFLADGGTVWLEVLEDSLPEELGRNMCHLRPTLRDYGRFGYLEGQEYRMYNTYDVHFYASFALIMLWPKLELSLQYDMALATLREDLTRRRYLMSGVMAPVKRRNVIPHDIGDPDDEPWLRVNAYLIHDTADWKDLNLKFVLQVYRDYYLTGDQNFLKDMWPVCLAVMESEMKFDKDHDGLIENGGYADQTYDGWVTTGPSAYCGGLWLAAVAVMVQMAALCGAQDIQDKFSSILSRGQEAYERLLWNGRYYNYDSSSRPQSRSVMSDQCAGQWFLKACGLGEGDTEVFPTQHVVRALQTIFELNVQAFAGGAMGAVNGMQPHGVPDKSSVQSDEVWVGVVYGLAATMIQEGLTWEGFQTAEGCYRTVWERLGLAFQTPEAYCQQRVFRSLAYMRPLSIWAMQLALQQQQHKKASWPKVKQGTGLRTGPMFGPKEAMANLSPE
Method in brief: (§1)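 The enzyme source was GBA2-overexpressing HEK293T lysate or recombinant human GAA. It was preincubated 30 min at 37 °C with a range of test compound concentrations, then transferred into 4-MU glucoside substrate mixture to measure residual activity. Quenched with 1 M NaOH–glycine pH 10.3; 4-MU fluorescence at λex 366/λem 445 nm. Apparent IC50 is the mean of three technical replicates.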

human α-glucosidase GAA [2] = target: T3, human α-glucosidase GAA (Homo sapiens, UniProt P10253); test: In vitro apparent IC50, recombinant GAA
Method in brief: as §1

human β-glucosidase GBA1 [3] = target: T1, human β-glucosidase GBA1; test: Inhibition kinetics, recombinant GBA1, 2,4-DNP-β-Glc; conditions: irreversible inhibition, 37 °C, pH 5.2
Method in brief: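 Recombinant human GBA1 preincubated with test compound for 0.5–8 min (fast inhibitors) or 0.5–360 min (slow), then added to 2,4-DNP-Glc. Residual rate taken from 400 nm absorbance versus a no-inhibitor control. kobs is the slope of −ln V/V0 versus time; kinact and KI come from a hyperbolic fit of kobs versus [I]. For fast inhibition (>50% after 30 s), kinact/KI is the linear slope at [I] ≪ KI.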

human α-glucosidase GAA [4] = target: T3, human α-glucosidase GAA; test: Inhibition kinetics, recombinant GAA, 2,4-DNP-α-Glc

Question: For `OC[C@@H]1[C@@H](O)[C@H](O)[C@@H](O)[C@@H]2O[C@H]12` [Compound 1, cyclophellitol, reference compound], which IC50 (human β-glucosidase GBA1 [1]) is on record?
Answer: Its IC50 is 165 ± 4 nM.

Question: What about the IC50 (GBA2) of the same compound?
Answer: The IC50 was 139 ± 60 nM.

Question: What about the IC50 (human α-glucosidase GAA [2]) of the same compound?
Answer: Its IC50 is > 100000 nM.

Question: What about the “β-glucosidase GBA1 kinact” value (human β-glucosidase GBA1 [3]) of the same compound?
Answer: The value was 0.72 min^–1.

Question: What about the Ki (human α-glucosidase GAA [4]) of the same compound?
Answer: The Ki was > 500000 nM.
